Measured values gathered from unrelated publications.
Lines come from different studies, so protocols differ.
Read-out: DPPH scavenging

SMILES | test | conditions | IC50
O=C1O[C@H]([C@@H](O)CO)C(O)=C1O | absorbance | 30 min | 11.6 µM
CCN(CC)c1ccc(/C=N/c2ccccc2F)c(O)c1 |  |  | 38.1 µM
O=C1O[C@H]([C@@H](O)CO)C(O)=C1O |  |  | 350 µM
Fc1ccccc1/C=N/N=C/c1ccccc1F |  |  | 2800 µM
Cc1c(C)c2c(c(C)c1O)CCC(C)(C(=O)O)O2 (stereo not shown) |  |  | 221 µM
Oc1cc(O)c2c(c1)O[C@H](c1ccc(O)c(O)c1)[C@@H](O)C2 |  |  | 31.2 µM
O=[N+]([O-])c1ccccc1/C=N/N=C/c1ccccc1[N+](=O)[O-] |  |  | 2940 µM
Cc1cc(C(C)(C)C)c(O)c(C(C)(C)C)c1 | absorbance | 30 min | 69 µg/mL
CCN(CC)c1ccc(/C=N/c2ccccc2Br)c(O)c1 |  |  | 40.5 µM
Clc1ccc(/C=N/N=C/c2ccc(Cl)cc2)cc1 |  |  | > 3000 µM
